Reference: ChEMBL document CHEMBL1141513, “Synthesis and evaluation of [123I] labeled iodovinyl amino acids syn-, anti-1-amino-3-[2-iodoethenyl]-cyclobutane-1-carboxylic acid, and 1-amino-3-iodomethylene-cyclobutane-1-carboxylic acid as potential SPECT brain tumor imaging agents” (Bioorg Med Chem Lett, 2008)

Key:
Rattus norvegicus = organism: Rattus norvegicus; test: Ratio of drug uptake in tumor to brain in Fischer rat transplanted with rat 9L cells; format: ADME, organism-based
In short: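 Fischer rats with intracranial 9L gliosarcoma received [123I] tracer; tumor and brain radioactivity measured at 30, 60, 120 min p.i. (n=5 per time point) as %ID/g, ratio taken as tumor over brain uptake.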

[1] = Drug uptake in tumor cells in Fischer rat transplanted with rat 9L cells after 60 mins; format: ADME, Neoplasm; details: read-out: Drug uptake
In short: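 Fischer rats bearing intracranially implanted 9L gliosarcoma tumours received the [123I]-labelled amino acid by injection. Radioactivity in tumour and normal tissues was counted at 30, 60 and 120 min post-injection, with n=5 per time point. Values were expressed as percent injected dose per gram tissue (%ID/g).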

9L [2] = test: Inhibition of drug uptake in rat 9L cells; format: cell-based
In short: (§1)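 9L rat gliosarcoma cells incubated with [123I] tracer in HBSS for 30 min at 37°C, with or without 10 mM BCH (L-type transport inhibitor) or MeAIB (A-type inhibitor); uptake expressed as %ID per 1×10^6 cells, inhibition relative to uninhibited controls; significance by 1-way ANOVA.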

[3] = Drug uptake in normal brain tissue in Fischer rat transplanted with rat 9L cells; format: ADME, tissue-based
In short: (§2)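 [123I]-labelled amino acid given to Fischer rats bearing intracranially implanted 9L gliosarcoma; tumor and normal tissue radioactivity counted at 30, 60 and 120 min post injection, n=5 per time point; expressed as percent injected dose per gram tissue (%ID/g).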

9L [4] = test: Inhibition of drug uptake in rat 9L cells in presence of 10 mM BCH relative to control; format: cell-based; in short: as §1
[5] = Drug uptake in tumor cells of Fischer rat brain transplanted with rat 9L cells; format: ADME, cell-based; details: read-out: Drug uptake; in short: as §2
9L [6] = test: Inhibition of drug uptake in rat 9L cells in presence of 10 mM MeAIB relative to control; format: cell-based; in short: as §1

Compound	Ratio (Rattus norvegicus)	Drug uptake (9L [2]) [%ID]	tissue uptake [3] [%ID/g]	Drug uptake (9L [4]) [%]	tissue uptake [5] [%ID/g]	Activity (9L [6])	tissue uptake at 1 h [1] [%ID/g]
N[C@]1(C(=O)O)C[C@@H](C[18F])C1	8.9						2.5
N[C@]1(C(=O)O)C[C@H](/C=C/[123I])C1	7.3	8.4	< 0.4	92.3	0.83	Not Active	
N[C@]1(C(=O)O)C[C@H](C[18F])C1	6.9						1.59

Second part, led by results:

Ratio (Rattus norvegicus)	Drug uptake (9L [2]) [%ID]	tissue uptake [3] [%ID/g]	Drug uptake (9L [4]) [%]	tissue uptake [5] [%ID/g]	Activity (9L [6])	Compound	tissue uptake at 1 h [1] [%ID/g]
4.7	8.4	< 0.4	92.3	0.83		NC1(C(=O)O)CC(=C[123I])C1 (configuration not stated)	
6.5	8.4	< 0.4	92.3	0.83		N[C@]1(C(=O)O)C[C@@H](/C=C/[123I])C1	
6.6						N[C@]1(C(=O)O)C[C@@H]([18F])C1 [FLUCICLOVINE F18]	1.72
